# Screening results (PubChem BioAssay)
# TNAP inh no acc – human TNAP enzyme inhibitors, primary screen, biochemical, luminescent, no phosphate acceptor, uHTS | purified TNAP, CDP-star luminescence, 30 min | Alkaline phosphatase, tissue-nonspecific isozyme (Homo sapiens), P05186 | hit rate 0.26% among 200,000 | inhibition, % at 20 µM;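 active means tissue-nonspecific alkaline phosphatase inhibition above about 50% at 20 µM in the single-dose screen, limit read from the data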;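 further: 0% = DMSO negative control and 100% = EDTA positive control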
# Target sequence (P05186 whole entry, looked up): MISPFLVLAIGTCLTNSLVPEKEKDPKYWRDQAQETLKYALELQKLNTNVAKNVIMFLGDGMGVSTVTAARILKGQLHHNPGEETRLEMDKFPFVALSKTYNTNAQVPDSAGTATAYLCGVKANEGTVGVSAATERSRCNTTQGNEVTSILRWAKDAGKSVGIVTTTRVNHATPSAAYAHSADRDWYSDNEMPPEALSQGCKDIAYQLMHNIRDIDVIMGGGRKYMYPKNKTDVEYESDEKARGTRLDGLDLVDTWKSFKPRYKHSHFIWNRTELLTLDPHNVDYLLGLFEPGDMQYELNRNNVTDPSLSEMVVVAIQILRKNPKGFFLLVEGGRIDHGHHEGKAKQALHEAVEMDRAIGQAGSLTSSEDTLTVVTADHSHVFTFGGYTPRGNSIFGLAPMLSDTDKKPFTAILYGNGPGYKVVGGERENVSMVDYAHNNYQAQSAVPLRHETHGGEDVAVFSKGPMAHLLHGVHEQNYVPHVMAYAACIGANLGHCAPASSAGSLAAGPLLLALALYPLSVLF
# TNAP inh hi DEA – human TNAP enzyme inhibitors, primary screen, biochemical, luminescent, high phosphate acceptor level, uHTS; AID 1135, 2008; hit rate 0.03% among 200,000; inhibition, % at 20 µM; purified TNAP, CDP-star luminescence, 1 M DEA; Alkaline phosphatase, tissue-nonspecific isozyme (Homo sapiens), P05186;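 active means over 50% inhibition of tissue-nonspecific alkaline phosphatase at 20 µM in the single-dose screen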;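 further: plate controls were DMSO wells for no effect and EDTA-quenched wells as full inhibition for full effect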
# TNAP act hi DEA – TNAP activators at high phosphate acceptor level, primary screen, biochemical, luminescence, uHTS; activation factor at 20 µM; 200,000 tested, under 10 active; purified TNAP, CDP-star luminescence, 1 M DEA, 30 min; active compounds read high; 0 = EDTA background, 1 = DMSO-only activity; AID 1136, 2008; Alkaline phosphatase, tissue-nonspecific isozyme (Homo sapiens), P05186;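 active means activation factor at least 2 at 20 µM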
#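 Measured by: Luminescent substrate turnover signal | Test system: Human TNAP | Input: TNAP 1/800 final | Dosing: 20 µM single point | Schedule: 30 min, room temperature | Controls: EDTA wells as negative control, DMSO wells as positive control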
# ABCG2 inh – ABCG2 efflux pump inhibitors, primary screen, multiplex with ABCB1, IgMXP3 cells, flow cytometry; JC-1 efflux; inhibition, % at 6.6 µM; hit rate 0.1% among 190,000; AID 1325, 2008;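 active means inhibition above 80%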;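 further: 0% = DMSO and 100% = nicardipine control wells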
#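 Assay system – ABCG2 IgMXP3 and barcoded ABCB1 CCRF-Adr cell mix · Input – 3 million cells/mL in well · Reagent – JC-1 fluorescent substrate · Compound – single test compound dose, 6.6 µM final · Timing – 10 min exposure at 25 °C with rotation, no wash · Detection – flow cytometry of retained JC-1 fluorescence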
# ABCB1 inh – ABCB1 efflux pump inhibitors, primary screen, cell-based, multiplex, flow cytometry, ABCG2 counter-screen; ATP-dependent translocase ABCB1 (Homo sapiens), P08183; CCRF-Adr cells, JC-1 efflux; inhibition, % at 6.6 µM; hit rate 0.067% among 190,000; AID 1326, 2008; in the data active means inhibition above about 40%;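 further: 0% = vehicle and 100% = reference inhibitor; higher value means more JC-1 retained so stronger ABCB1 efflux block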
# * = called active by the depositor; · = no result given. The list is not random: actives were taken first. Their share in the collection is about 0.41%.
SMILES,TNAP inh no acc,TNAP inh hi DEA,TNAP act hi DEA,ABCG2 inh,ABCB1 inh
c1ccc(-c2nc(-c3cccnc3)n[nH]2)cc1,20,-1,1,4,1
Cc1ccc(NC(=S)N(CCCN2CCC(C)CC2)Cc2ccco2)cc1C,-11,-6,1.1,-1,0
Cc1ccc(CN2CCN(Cc3cn[nH]c3C3CCCCC3)CC2CCO)cc1 (stereo not given),8,-4,1,4,2
Cc1ccc(-n2[nH]c(C)c(/C=N/Nc3ccc([N+](=O)[O-])cc3[N+](=O)[O-])c2=O)cc1,35,51*,0.5,10,-1
CCC(C(=O)Nc1ccccc1)c1ccccc1 (stereo not given),-10,-4,1,173*,·
CCS(=O)(=O)n1nc(-c2ccc(Cl)cc2)nc1SC,61*,0,1,16,1
Oc1ccc(-c2cccc(-c3ccc(O)cc3)n2)cc1,-4,-2,1,1,0
CCN(CC)C(=O)CSc1nc2ncccc2[nH]1,49,-4,1,1,0
Cc1c(C2C(C#N)=C(N)N(c3cccc([N+](=O)[O-])c3)C3=C2C(=O)CCC3)cnn1C (stereo not given),-9,-5,1.1,-2,0
CCOc1ccc(OCCCCn2cnc3ccccc3c2=O)cc1,-4,-5,1,6,1
CCOC(=O)C1=NN(C(=O)COc2ccccc2)C(O)(c2ccc(Br)cc2)C1 (stereo not given),51*,2,1,0,0
CCn1c(SCC(=O)c2ccc(O)c(O)c2)nnc1-c1ccccc1,50*,6,0.9,10,0
CC(C)(C)NC(=O)c1cc(-c2ccccc2)n[nH]1,92*,0,1,4,1
COc1ccc2c(c1)CCc1c-2n[nH]c1C(=O)O,86*,-3,1,-3,-5
Cc1[nH]nc(-c2ccc(O)c(C)c2O)c1Oc1ccccc1,72*,-8,1.1,17,2
CCn1c(CSc2nc3ccccc3s2)nnc1SCC(=O)c1ccc(Cl)cc1,-10,-3,1,5,1
COCCNC(=O)c1c[nH]c2ccc(OC)cc2c1=O,-10,-5,1,-1,-2
O=C(N/N=C/c1ccco1)c1cc(-c2ccc3ccccc3c2)n[nH]1,3,-3,1,2,0
CCN(CC)c1ccc(N2C(=O)CSC2=S)cc1,57*,10,0.9,-1,0
CCOC(=O)C1=C(C)C(c2ccc(OC)cc2OC)NC(=O)N1 (stereo not given),0,2,1,90*,1
O=C(N/N=C/c1c[nH]c2ccccc12)c1cc(-c2ccccc2)n[nH]1,87*,16,0.8,-9,-1
C=C(C)CSc1nc2ncccc2[nH]1,66*,-5,1,-3,-3
N#CC1=C(N)C2=C(N3CCCCC3)CCCC2C1(C#N)C#N (stereo not given),-13,-4,1,-1,0
Oc1ccc(N=Nc2n[nH]c(-c3ccc(Br)cc3)n2)cc1,75*,44,0.6,6,-1
CCO[C@H]1OC(C(=O)N2CCCCCCC2)=C[C@@H](c2coc3ccccc3c2=O)[C@@H]1CCCO,-2,-8,1.1,6,2
SMILES,TNAP inh no acc,TNAP inh hi DEA,TNAP act hi DEA,ABCG2 inh,ABCB1 inh
O=C(CCSc1ccccc1)Nc1nnc(-c2cccs2)o1,-4,-4,1,3,0
CC(=O)Nc1ccc(-c2cn3cc(C)ccc3n2)cc1,-13,-6,1.1,10,1
O=c1cc(CSc2nnc(Nc3ccccc3F)s2)nc2sccn12,52*,0,1,1,0
COc1ccc(C(=O)Nc2nc(C)cc(C)n2)cc1,-5,4,1,1,0
CN(C)/C=C/c1oc2ccc(O)cc2c1[N+](=O)[O-],48,52*,0.5,4,0
Cc1nnc(NC(=O)CSc2n[nH]c(-c3ccccc3)n2)s1,59*,-4,1,0,0
CCc1ccc(-c2cc(C(=O)N/N=C/c3ccco3)[nH]n2)cc1,51*,-1,1,-2,-1
CCN(CC(=O)Nc1cccc(C#N)c1)CC(=O)Nc1cccc(OC)c1,-14,-6,1.1,4,0
CCOC(=O)c1sc(NC(=O)CSc2n[nH]c(-c3ccc(Cl)cc3Cl)n2)c(C#N)c1C,96*,37,0.6,-3,0
CCCCc1nc(SCC(=O)Nc2cc(C)on2)n[nH]1,57*,-8,1.1,4,0
N#C/C(=C\c1ccc(N2CCOCC2)o1)C(=O)Nc1ccc(O)cc1,35,38,0.6,6,0
COc1ccc(-c2cc(C(F)(F)F)nc(SCC(=O)Nc3cc(C)on3)n2)cc1OC,-10,-1,1,10,2
Cc1cc(C)c(S(=O)(=O)Nc2ccc(O)c(Sc3ncn[nH]3)c2)c(C)c1,72*,1,1,-4,0
CC(C)(C)c1cc(C(=O)N/N=C/c2ccco2)n[nH]1,4,2,1,·,·
CCOC(=O)c1ccc(N/N=C/c2cc(Br)cc([N+](=O)[O-])c2O)cc1,48,56*,0.4,2,0
O=C1CCC([N+](=O)[O-])C(c2cc3c(cc2Cl)OCO3)N1 (stereo not given),-12,-8,1.1,1,1
C=CCSc1n[nH]c(-c2ccc(OC)cc2)n1,80*,-3,1,1,0
O=C(CCCN1CC=C(n2c(=O)[nH]c3ccccc32)CC1)c1ccc(F)cc1,63*,7,0.9,0,0
COc1ccc(-c2nc(SCC(=O)Nc3cc(C)on3)n[nH]2)cc1,70*,2,1,0,0
C/C(O)=C(\N=Nc1cc(C)ccc1O)C(N)=O,-128,17,0.8,1,0
COc1ccc(S(=O)(=O)Nc2cc(Sc3ncn[nH]3)c(O)c3ccccc23)cc1,29,4,1,-1,0
O=C(CCCN1C(=O)c2cccc3cccc(c23)C1=O)Nc1ccon1,-6,-1,1,26,1
NS(=O)(=O)c1cnccc1Nc1ccc(Cl)cc1,87*,90*,0.1,0,1
CCOc1ccc(OCc2ccc(C(=O)N3CCCC3)o2)cc1,-23,-5,1.1,7,41*
Cc1ccc(-c2cc(C(=O)N/N=C/c3cccnc3)n[nH]2)o1,71*,-1,1,11,1
